The source made the active and inactive calls. No cut-off for these calls is given here.
Legend:
[1] = Inhibition of Wnt/beta-Catenin signaling (unknown origin) expressed in recombinant human Wnt-3a-induced Wnt-HEK293 cells incubated for 24 hrs by luciferase reporter gene assay; assay type: cell-based
Summary of the method: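 Stably transfected Wnt-HEK293 cells, 2000/well in DMEM + 10% FBS, incubated overnight at 37 °C. Compounds pin-transferred, then recombinant human Wnt-3a added (200 ng/mL stock); unstimulated control wells received medium. After 24 h at 37 °C, ONE-Glo luminescence read after 30 min at room temperature; CellTiter-Fluor viability read in parallel. IC50 reported as mean ± SD of three independent experiments.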

SW480 [2] = experiment: Growth inhibition of human SW480 cells by Cell-titer-fluor reagent based assay; assay type: functional
Homo sapiens [3] = species: Homo sapiens; experiment: Inhibition of Wnt/beta-Catenin signaling (unknown origin) expressed in recombinant human Wnt-3a-induced Wnt-HEK293 cells assessed as increase in beta-catenin degradation at 1 uM by Western blot analysis; assay type: cell-based
[4] = Inhibition of Wnt/beta-Catenin signaling in human SW480 cells incubated for 24 hrs by TCF/LEF dual-luciferase reporter assay; assay type: cell-based; settings: SW480, 24 h
Summary of the method: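 SW480 or SW620 cells seeded at 200,000/well and transiently transfected 24 h later with TOPflash firefly luciferase plus pRLTK-Renilla using lipofectamine 2000. After 16 h the medium was replaced with compound at a range of concentrations, three replicates each. Dual firefly/Renilla luciferase read 24 h later.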

Homo sapiens [5] = species: Homo sapiens; experiment: Inhibition of Wnt/beta-Catenin signaling in human SW620 cells assessed as reduction in c-Myc mRNA expression at 10 uM incubated for 24 hrs by real-time PCR analysis; assay type: cell-based
Summary of the method: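 SW620 cells (RPMI 1640, 10% FBS) in 6-well plates, incubated 24 h, then treated with compound at several concentrations, three replicates each, for 24 h. Total RNA isolated with Trizol/phenol-chloroform; 2 µg reverse transcribed; Wnt target gene mRNA quantified by PCR.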

[6] = biological target: AMP-activated protein kinase, AMPK (Homo sapiens) (UniProt P54646+O43741+P54619+Q9UGJ0+Q9Y478+Q13131+Q9UGI9); experiment: Activation of AMPK in human SW620 cells assessed as increase in ACC phosphorylation incubated for 24 hrs by Western blot analysis; assay type: cell-based
Summary of the method: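 SW620 cells in RPMI 1640 with 10% FBS, treated over a concentration range. Lysed in RIPA with protease inhibitors, 20 µL of 2 mg/mL protein run on 7.5% SDS-PAGE, transferred to nitrocellulose, blocked in 5% BSA. Rabbit primaries (Axin-1, ACC, pACC, AMPK, pAMPK at 1:1,000; β-actin 1:2,000) overnight at 4 °C, HRP secondary 1:8000 for 2 h, ECL.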

HT-29 = experiment: Inhibition of colony formation in human HT-29 cells incubated for 14 days by crystal violet staining based assay; assay type: functional, cell-based
Summary of the method: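 SW480, SW620 or HT29 cells seeded at 300/well in 3 mL medium in 6-well plates with a concentration series of compound. After 14 days, fixed in 4% formaldehyde and stained with 0.5% crystal violet in 25% aqueous MeOH; colonies photographed.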

SW480 [7] = experiment: Induction of apoptosis in human SW480 cells incubated for 48 hrs by AAD-7 and FITC-annexin-V staining based flow cytometry; assay type: functional, cell-based
SW-620 [8] = experiment: Growth inhibition of human SW620 cells incubated for 72 hrs by Cell-titer-fluor reagent based assay; assay type: functional; settings: SW-620, 72 h
Summary of the method: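 SW620 cells, parental, overexpressing β-catenin S33Y, or with Axin-1 knocked down by lentiviral shRNA. Treated with compound or vehicle for 72 h.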

SW-620 [9] = experiment: Induction of apoptosis in human SW620 cells assessed as early apoptotic cells level at 10 uM incubated for 48 hrs by AAD-7 and FITC-annexin-V staining based flow cytometry (reference value: 18.6%); assay type: functional
SW-620 [10] = experiment: Induction of apoptosis in human SW620 cells assessed as necrotic cells level at 10 uM incubated for 48 hrs by AAD-7 and FITC-annexin-V staining based flow cytometry (reference value: 0.027%); assay type: functional
[11] = biological target: Serine/threonine-protein kinase PAK 3 (Homo sapiens) (UniProt O75914); experiment: Inhibition of PAK3 (unknown origin) at 1000 nM relative to control
Summary of the method: (§1)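 Single-concentration screen at 1000 nM against a 273-kinase panel, reported as percent inhibition.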

[12] = biological target: Protein kinase C theta type (Homo sapiens) (UniProt Q04759); experiment: Inhibition of PRKCQ (unknown origin) at 1000 nM relative to control; summary of the method: as §1
[13] = Half life in C57BL/6J mouse at 5 mg/kg, po by UPLC-MS analysis; assay type: ADME, organism-based; settings: in vivo
Summary of the method: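 Male C57BL/6J mice, 2-3 months, 23-26 g. Single 5 mg/kg dose in 5% Kolliphor in saline, given iv (n=3) or by oral gavage (n=5). Tail-vein blood taken at 0.25, 0.5, 1, 4, 8 and 12 h and spun to plasma. Plasma analysed by LC-MS/MS on a triple quadrupole with a C18 column. Parameters from non-compartmental analysis.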

SW-620 [14] = experiment: Antitumor activity against human SW620 cells xenografted in nude mouse assessed as reduction in tumor volume at 10 mg/kg, ip QD for 32 consecutive days; assay type: functional, organism-based
Summary of the method: (§2)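 Six-week-old nude mice injected subcutaneously with 2×10^6 SW620 cells. Randomised at mean tumor volume 100–200 mm³ (n=6/group). Given 10 or 50 mg/kg ip daily for 32 consecutive days; vehicle 10% DMSO, 10% Kolliphor, 80% saline. Tumor volume measured every other day. Tumors weighed after euthanasia at day 32. t test against vehicle.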

SW-620 [15] = experiment: Antitumor activity against human SW620 cells xenografted in nude mouse assessed as reduction in tumor volume at 50 mg/kg, ip QD for 32 consecutive days relative to control; assay type: functional; design: scale not given: the % may be the effect or the level left; summary of the method: as §2
[16] = Toxicity in C57BL/6 mouse assessed as effect on albumin level at 100 mg/kg/day, ip for 21 days; assay type: organism-based; settings: in vivo, 504 h
Mus musculus [17] = experiment: Activation of AMPK in nude mouse xenografted with human SW620 cells assessed as increase in ACC phosphorylation at 50 mg/kg, ip QD for 32 consecutive days by Western blot analysis; assay type: functional, organism-based
Summary of the method: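 Nude mice carried subcutaneous SW620 xenografts (2×10^6 cells, right flank). Dosing began once mean tumor volume reached 100–200 mm³: 50 mg/kg ip once daily for 32 days, vehicle 10% DMSO/10% Kolliphor/80% saline. Tumors taken at day 32 and lysed in RIPA with protease inhibitors. Western blot with 20 µL of 2 mg/mL lysate on 7.5% SDS-PAGE, probed for pAMPK/AMPK or pACC/ACC, ECL detection.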

Mus musculus [18] = experiment: Inhibition of Wnt/beta-Catenin signaling in nude mouse xenografted with human SW620 cells assessed as reduction in Axin-2 mRNA expression at 50 mg/kg, ip QD for 32 consecutive days by RT-PCR analysis; assay type: organism-based; settings: in vivo
Summary of the method: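 Six-week-old nude mice implanted subcutaneously in the right flank with 2×10^6 SW620 cells. Randomized at mean tumor volume 100–200 mm³, n = 6/group. Dosed IP once daily for 32 days at 10 or 50 mg/kg, or vehicle (10% DMSO, 10% Kolliphor, 80% saline). Tumors collected at day 32; Axin-2, MMP-7 and S100A4 expression measured by RT-PCR.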

Sequence of Serine/threonine-protein kinase PAK 3 (Homo sapiens) (O75914 whole entry, looked up): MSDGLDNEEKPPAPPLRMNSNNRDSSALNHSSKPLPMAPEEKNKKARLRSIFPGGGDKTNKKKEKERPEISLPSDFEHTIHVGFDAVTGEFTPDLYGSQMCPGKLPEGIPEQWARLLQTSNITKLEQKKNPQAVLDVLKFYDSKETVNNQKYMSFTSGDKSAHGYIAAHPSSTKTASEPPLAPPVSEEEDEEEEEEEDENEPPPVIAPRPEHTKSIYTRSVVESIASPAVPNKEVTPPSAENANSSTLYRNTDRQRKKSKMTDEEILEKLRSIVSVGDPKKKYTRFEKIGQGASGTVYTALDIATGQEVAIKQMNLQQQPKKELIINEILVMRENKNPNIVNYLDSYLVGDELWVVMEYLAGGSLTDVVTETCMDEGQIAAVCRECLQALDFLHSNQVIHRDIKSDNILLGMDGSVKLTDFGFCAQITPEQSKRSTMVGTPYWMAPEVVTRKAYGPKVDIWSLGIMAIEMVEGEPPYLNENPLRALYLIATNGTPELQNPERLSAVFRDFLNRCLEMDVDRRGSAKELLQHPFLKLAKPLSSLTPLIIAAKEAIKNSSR
Sequence of Protein kinase C theta type (Homo sapiens) (Q04759 whole entry, looked up): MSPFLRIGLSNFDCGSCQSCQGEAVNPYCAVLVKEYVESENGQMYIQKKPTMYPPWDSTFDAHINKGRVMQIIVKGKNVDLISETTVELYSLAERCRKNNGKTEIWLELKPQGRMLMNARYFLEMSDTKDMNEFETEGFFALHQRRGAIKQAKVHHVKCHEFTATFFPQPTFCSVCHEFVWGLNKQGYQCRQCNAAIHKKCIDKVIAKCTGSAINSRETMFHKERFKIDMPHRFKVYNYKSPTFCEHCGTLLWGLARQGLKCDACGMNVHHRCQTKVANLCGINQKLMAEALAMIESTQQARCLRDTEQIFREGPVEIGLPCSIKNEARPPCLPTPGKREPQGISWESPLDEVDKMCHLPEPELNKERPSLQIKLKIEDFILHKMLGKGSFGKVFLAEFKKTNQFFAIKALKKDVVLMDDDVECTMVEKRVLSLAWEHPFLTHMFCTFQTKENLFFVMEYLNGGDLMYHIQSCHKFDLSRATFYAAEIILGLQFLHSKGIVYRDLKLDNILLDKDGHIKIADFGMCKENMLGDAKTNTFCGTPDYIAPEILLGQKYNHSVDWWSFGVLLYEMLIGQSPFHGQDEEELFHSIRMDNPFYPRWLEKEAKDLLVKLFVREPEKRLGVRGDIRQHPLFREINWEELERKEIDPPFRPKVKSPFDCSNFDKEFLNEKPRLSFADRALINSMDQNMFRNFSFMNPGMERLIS

Cc1c(C(=O)Nc2ccc3ccccc3n2)cnn1-c1ccccc1Br
IC50 [1]: 2.3 nM | GI50 (SW480 [2]): 2400 nM | inhibition (Homo sapiens [3]): Active | IC50 [4]: 1.15 nM | inhibition (Homo sapiens [5]): Active | Activity [6]: Dose-dependent effect | inhibition (HT-29): Dose-dependent effect | Activity (SW480 [7]): Dose-dependent effect | IC50 (SW-620 [8]): 11.6 nM | Activity (SW-620 [9]): 57.9% | Activity (SW-620 [10]): 0.00722% | inhibition [11]: Active | inhibition [12]: Active | half-life [13]: 2.9 h | Activity (SW-620 [14]): Active | Activity (SW-620 [15]): 49% | Activity [16]: Non-Toxic | Activity (Mus musculus [17]): Active | inhibition (INH) (Mus musculus [18]): Active

— ChEMBL document CHEMBL4414663, “Pyrazole-4-Carboxamide (YW2065): A Therapeutic Candidate for Colorectal Cancer via Dual Activities of Wnt/β-Catenin Signaling Inhibition and AMP-Activated Protein Kinase (AMPK) Activation” (J Med Chem, 2019)
